One may read the EC50 as the concentration giving half of the maximal effect. Lower therefore signals higher potency in that assay. For orientation: Inhibition means the relative decrease from the control value, in per cent. Low readings indicate little suppression, high ones strong suppression.

The structures appear in SMILES notation.

In test [1] the test system is Human gammaherpesvirus 4. Put plainly: Effective concentration to inhibit 50% of epstein Barr virus replication in a cell culture model. Format: functional, organism-based.
Test [2] in a line: Effective concentration to inhibit 50% of human immunodeficiency virus replication in a cell culture model. It is filed as functional.
For test [3], the system named is Hepatitis B virus. Briefly: Effective concentration to inhibit 50% of hepatitis B virus replication in a cell culture model. It is filed as functional, organism-based.
The next test concerns MT2. Put plainly: Cytotoxicity against MT-2 cell lines of human. It is filed as functional. The conditions noted are these: read-out: ID50 (the source's name).
Test [4] relates to Human alphaherpesvirus 1. Put plainly: Effective concentration to inhibit 50% of herpes simplex virus type 1 replication in a cell culture model. Format: functional, organism-based.
Test [5] concerns Hepatitis C virus. Put plainly: Effective concentration to inhibit 50% of hepatitis C virus replication in a cell culture model. Format: functional, organism-based, Hepacivirus hominis. An outline of the steps:
(§1)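 HCV replicon Huh-Luc/neo cells grown to confluence, then treated with varying drug concentrations in DMEM with 10% dFBS for 3 days. Medium was removed and cells lysed in passive lysis buffer, shaken 15 min at room temperature. Lysate was mixed with luciferase substrate and luminescence read immediately as the measure of replicon activity.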

Test [6] concerns Human alphaherpesvirus 2. Briefly: Effective concentration to inhibit 50% of herpes simplex virus type 2 replication in a cell culture model. Format: functional, organism-based.
A further test deals with CCRF-CEM. Briefly: Cytotoxicity against CEM cell lines of human. Format: functional. The conditions noted are these: read-out: ID50 (the source's name).
The nature of test [7]: Effective concentration to inhibit 50% of cytomegalovirus (CMV) replication in a cell culture model. It is filed as functional.
In test [8] the test system is Human alphaherpesvirus 2. Briefly: Effective concentration to inhibit 50 % of Herpes simplex virus type 2 replication in a cell culture model. The settings on record: Oryctolagus cuniculus.
For test [9], the system named is Human gammaherpesvirus 4. Briefly: Effective concentration to inhibit 50 % of Epstein Barr virus replication in a cell culture model. Format: functional, organism-based, epsteinBarr virus.
Test [10] concerns Hepatitis B virus. Briefly: Effective concentration to inhibit 50 % of hepatitis B virus replication in a cell culture model (3.4>10). Format: functional, organism-based.
Test [11] has as its system Hepatitis C virus. Put plainly: Percent inhibition against Hepatitis C virus replication in a cell culture model. It is filed as functional, Hepacivirus hominis. In outline: as §1
For test [12], the system named is Human alphaherpesvirus 2. Put plainly: Effective concentration to inhibit 50 % of herpes simplex virus type 2 replication in a cell culture model;ND=Not determined. The settings on record: Oryctolagus cuniculus.
Test [13] has as its system Human alphaherpesvirus 1. Briefly: Effective concentration to inhibit 50 % of Herpes simplex virus type 1 replication in a cell culture model. It is filed as functional, organism-based.

In the case of `O=C1OCc2c1cc1c(Cl)cc3c(c1c2-c1ccc2c(c1)OCO2)OCO3`, the concentration giving a half-maximal response (EC50) in the test with Human gammaherpesvirus 4 [1] was greater than 20 µM; in test [2], greater than 50 µM; in the test with Hepatitis B virus [3], greater than 60 µM; in the test with Human alphaherpesvirus 1 [4] it was 23 µM; in the test with Hepatitis C virus [5] it was greater than 10 µM; in the test on Human alphaherpesvirus 2 [6], greater than 25 µM. Besides, it took 8.8 µM to reach a half-maximal effect in [7] (EC50). Also, the IC50 was 50 µM in the test on MT2 and 27 µM in the test with CCRF-CEM.

In the case of `CCOC(=O)c1c(C(=O)OCC)c(-c2ccc3c(c2)OCO3)c2c3c(ccc2c1O)OCO3`, the 50% effective concentration (EC50) in the test on Human gammaherpesvirus 4 [1] was greater than 10 µM; in test [2], greater than 15 µM; in the test on Hepatitis B virus [3], greater than 10 µM; in the test on Human alphaherpesvirus 2 [8], greater than 50 µM; with Human alphaherpesvirus 1 [4], greater than 50 µM; in the test with Hepatitis C virus [5], greater than 10 µM. Moreover, the IC50 amounted to 15 µM in the test on MT2 and 39 µM in the test on CCRF-CEM.

As for `O=C1c2cc3ccc4c(c3c(-c3ccc5c(c3)OCO5)c2C(=O)N1CCCO)OCO4`, the EC50 in the test with Human gammaherpesvirus 4 [1] was greater than 5 µM; in test [2] it was greater than 22 µM; with Hepatitis B virus [3], greater than 20 µM; in the test on Human alphaherpesvirus 1 [4] it was greater than 30 µM; with Hepatitis C virus [5], greater than 10 µM; in the test on Human alphaherpesvirus 2 [6], greater than 30 µM. In test [7], the 50% effective concentration (EC50) stood at 8.1 µM. The IC50 was determined as 22 µM in the test on MT2 and 27 µM with CCRF-CEM.

Molecule `Nc1ccn([C@@H]2CS[C@H](CO)O2)c(=O)n1` [LAMIVUDINE] had an EC50 in the test with Human gammaherpesvirus 4 [9] of 0.4 µM.

In the case of `O=C(O)c1cc2c(I)cc3c(c2c(-c2ccc4c(c2)OCO4)c1CO)OCO3`, the EC50 was greater than 20 µM with Human gammaherpesvirus 4 [1]; greater than 80 µM in [2]; greater than 50 µM with Human alphaherpesvirus 1 [4]; 10 µM with Hepatitis C virus [5]; greater than 50 µM in the test on Human alphaherpesvirus 2 [6]; greater than 20 µM in [7]. Further, the IC50 with MT2 is 80 µM; in the test on CCRF-CEM, greater than 100 µM.

Regarding `O=C(O)c1cc2ccc3c(c2c(-c2ccc4c(c2)OCO4)c1CO)OCO3`, the half-maximal effective concentration (EC50) with Human gammaherpesvirus 4 [1] is greater than 20 µM; in test [2], greater than 10 µM; in the test with Human alphaherpesvirus 1 [4] it was 9 µM; in the test on Hepatitis B virus [10] it was greater than 3.4 µM; in the test with Hepatitis C virus [5], 10 µM; in the test with Human alphaherpesvirus 2 [6], 25 µM. The EC50 in [7] turned out to be 2.5 µM. Besides, the figures for the IC50 in the test with MT2 and with CCRF-CEM were 10 µM and 30 µM, respectively.

In the case of `NC(=O)c1cc2ccc3c(c2c(-c2ccc4c(c2)OCO4)c1C(=O)O)OCO3`, the concentration for a half-maximal effect (EC50) in the test with Human gammaherpesvirus 4 [1] was 9 µM; in test [2], greater than 5 µM; in the test with Hepatitis B virus [3], 0.8 µM; in the test with Human alphaherpesvirus 1 [4] it was 0.15 µM; with Hepatitis C virus [5], 3 µM; in the test with Human alphaherpesvirus 2 [6], less than 0.1 µM. This molecule also had a concentration giving a half-maximal response (EC50) in test [7] of 0.45 µM. Further, the IC50 in the test with MT2 came out at 5 µM; in the test on CCRF-CEM, 8.4 µM.

`O=C1c2cc3ccc4c(c3c(-c3ccc5c(c3)OCO5)c2C(=O)N1CCCOCc1ccccc1)OCO4` returned an Inhibition in the test on Hepatitis C virus [11] of 62%. The EC50 in the test with Human gammaherpesvirus 4 [1] was greater than 5 µM; in [2], greater than 100 µM; with Human alphaherpesvirus 1 [4] it was greater than 50 µM; with Hepatitis C virus [5], 10 µM; with Human alphaherpesvirus 2 [6] it was greater than 50 µM. The IC50 in the test on MT2 and with CCRF-CEM was greater than 100 µM in each case.

In the case of `O=C1OCc2c1cc1ccc3c(c1c2-c1ccc2c(c1)OCO2)OCO3` [HELIOXANTHIN], the 50% effective concentration (EC50) with Human gammaherpesvirus 4 [1] was greater than 20 µM; in test [2], greater than 2.5 µM; in the test on Hepatitis B virus [3], greater than 1 µM; with Human alphaherpesvirus 1 [4], 2 µM; in the test with Hepatitis C virus [5] it was greater than 3 µM; with Human alphaherpesvirus 2 [6], 35 µM. In addition, the response in test [7] was half-maximal at 7.3 µM (EC50). Besides, the IC50 turned out to be 2.5 µM with MT2 and 30 µM in the test on CCRF-CEM.

Consider `O=C1OC(=O)c2c1cc1ccc3c(c1c2-c1ccc2c(c1)OCO2)OCO3`, for which the concentration giving a half-maximal response (EC50) in the test with Human gammaherpesvirus 4 [1] was greater than 20 µM; in [2], greater than 100 µM; in the test on Hepatitis B virus [3], greater than 10 µM; in the test on Human alphaherpesvirus 1 [4], greater than 50 µM; in the test on Hepatitis C virus [5], greater than 10 µM; in the test with Human alphaherpesvirus 2 [6] it was greater than 50 µM. Besides, the response in [7] was half-maximal at 17.6 µM (EC50). Besides, the IC50 in the test on MT2 is greater than 100 µM; in the test on CCRF-CEM, greater than 50 µM.

Regarding `O=C(O)c1cc2c(Cl)cc3c(c2c(-c2ccc4c(c2)OCO4)c1CO)OCO3`, the EC50 with Human gammaherpesvirus 4 [1] was greater than 20 µM; in test [2], greater than 60 µM; in the test with Hepatitis B virus [3], greater than 10 µM; in the test on Human alphaherpesvirus 1 [4] it was greater than 50 µM; with Hepatitis C virus [5], greater than 10 µM; with Human alphaherpesvirus 2 [6] it was greater than 20 µM. Besides, the EC50 in test [7] is greater than 20 µM. The results for the IC50 in the test with MT2 and with CCRF-CEM were 60 µM and greater than 100 µM, respectively.

As to `Nc1nc2c(ncn2COCCO)c(=O)[nH]1` [ACYCLOVIR], the half-maximal effective concentration (EC50) in the test on Human alphaherpesvirus 2 [12] was 51 µM; in the test on Human alphaherpesvirus 1 [13], 8 µM; in the test on Hepatitis B virus [3] it was 0.02 µM.

Turning to `O=c1[nH][nH]c(=O)c2c(-c3ccc4c(c3)OCO4)c3c4c(cc(Br)c3cc12)OCO4`, the Inhibition in the test with Hepatitis C virus [11] amounted to 45%. The concentration giving a half-maximal response (EC50) was greater than 20 µM in the test on Human gammaherpesvirus 4 [1]; 2.5 µM in test [2]; greater than 10 µM in the test on Hepatitis B virus [3]; 16 µM in the test with Human alphaherpesvirus 1 [4]; 3 µM in the test with Hepatitis C virus [5]; greater than 20 µM with Human alphaherpesvirus 2 [6]. Besides, the figures for the IC50 in the test on MT2 and with CCRF-CEM were greater than 100 µM and 28 µM, respectively.

On to `O=C(O)c1cc2c(Br)cc3c(c2c(-c2ccc4c(c2)OCO4)c1CO)OCO3`, for which the half-maximal effective concentration (EC50) in the test with Human gammaherpesvirus 4 [1] was greater than 20 µM; in test [2], greater than 50 µM; in the test with Hepatitis B virus [3] it was greater than 18 µM; in the test with Human alphaherpesvirus 1 [4], greater than 50 µM; with Human alphaherpesvirus 2 [6] it was greater than 50 µM; in test [7], greater than 20 µM. The figures for the IC50 in the test with MT2 and with CCRF-CEM were 50 µM and 46.5 µM, respectively.

With `CN1Cc2cc3ccc4c(c3c(-c3ccc5c(c3)OCO5)c2C1=O)OCO4`, the EC50 is greater than 20 µM with Human gammaherpesvirus 4 [1]; greater than 26 µM in [2]; 0.08 µM in the test on Hepatitis B virus [3]; 14 µM in the test on Human alphaherpesvirus 1 [4]; 3 µM in the test with Hepatitis C virus [5]; 14 µM with Human alphaherpesvirus 2 [6]. Also, the results for the IC50 in the test with MT2 and in the test on CCRF-CEM were 26 µM and 27 µM, respectively.

With `O=C1OC(O)c2c1c(-c1ccc3c(c1)OCO3)c1c3c(ccc1c2O)OCO3` (stereo not drawn), the half-maximal effective concentration (EC50) was greater than 10 µM in the test on Human gammaherpesvirus 4 [1]; greater than 15 µM in test [2]; greater than 20 µM with Hepatitis B virus [3]; greater than 23 µM in the test on Human alphaherpesvirus 1 [4]; greater than 10 µM with Hepatitis C virus [5]; greater than 28 µM with Human alphaherpesvirus 2 [6]. Also, the IC50 was 15 µM in the test with MT2 and 39 µM with CCRF-CEM.

As to `O=C1NCc2c1cc1ccc3c(c1c2-c1ccc2c(c1)OCO2)OCO3`, the EC50 with Human gammaherpesvirus 4 [1] was 11 µM; in [2] it was greater than 4 µM; in the test with Hepatitis B virus [3] it was 0.08 µM; with Human alphaherpesvirus 1 [4], 0.29 µM; with Hepatitis C virus [5], 1 µM; in the test on Human alphaherpesvirus 2 [6], 0.16 µM. Also, the IC50 was found to be 4 µM in the test on MT2 and 4.5 µM with CCRF-CEM.

As for `COC1=NC(=O)c2c1cc1ccc3c(c1c2-c1ccc2c(c1)OCO2)OCO3`, the EC50 was greater than 20 µM in the test with Human gammaherpesvirus 4 [1]; greater than 100 µM in [2]; greater than 5 µM in the test on Hepatitis B virus [3]; greater than 50 µM in the test with Human alphaherpesvirus 1 [4]; greater than 10 µM with Hepatitis C virus [5]; greater than 50 µM in the test with Human alphaherpesvirus 2 [6]. Further, the IC50 in the test on MT2 and with CCRF-CEM was greater than 100 µM throughout.

Turning to `O=C1c2cc3ccc4c(c3c(-c3ccc5c(c3)OCO5)c2CN1CCCOCc1ccccc1)OCO4`, the concentration giving a half-maximal response (EC50) with Human gammaherpesvirus 4 [1] is greater than 20 µM; in [2] it was greater than 28 µM; in the test on Hepatitis B virus [3] it was greater than 20 µM; with Human alphaherpesvirus 1 [4], 13 µM; with Hepatitis C virus [5] it was 10 µM; in the test on Human alphaherpesvirus 2 [6], greater than 20 µM. Besides, the values for the IC50 in the test with MT2 and in the test on CCRF-CEM were 28 µM and 67 µM, respectively.

The record behind these values is ChEMBL document CHEMBL1141180, “Synthesis and antiviral activity of helioxanthin analogues” (J Med Chem, 2005).
